In ChEMBL document CHEMBL1157263, “Cytotoxic diacetylenic spiroketal enol ethers from Plagius flosculosus” (J Nat Prod, 2006):

What was measured:
Assay type in all cases: functional, cell-based
HL-60 [1] = assay: Cytotoxicity against human HL60 after 20 hrs by WST1 assay; conditions: HL-60, 20 h
Summary of the method: (§1)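 WST-1 cell viability read-out after 2.5, 20 and 72 h exposure; compounds tested over 0.5 to 80 µM. Cells: CD4+ Jurkat T-cells (ATCC TIB-152), Bcl-2-transfected Jurkat, and HL-60 (ATCC CCL-240). Maximal standard deviation 10% (absolute).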

Jurkat [2] = assay: Cytotoxicity against human Jurkat T cells after 20 hrs by WST1 assay; summary of the method: as §1
Jurkat [3] = assay: Cytotoxicity against human Jurkat T cells overexpressing Bcl2 after 20 hrs by WST1 assay; summary of the method: as §1
HL-60 [4] = assay: Induction of apoptosis in human HL60 cells by FACS
Summary of the method: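 HL-60 cells (10^6 per sample) exposed 24 h, washed in cold PBS with 1% bovine calf serum and spun at 200g, 4 °C. Staining with annexin V-FITC (2 µg/mL) in HEPES binding buffer, pH 7.4, 10 min on ice in the dark, then 1 µg PI per tube. Flow cytometry within 20 min; annexin V-FITC-positive cells in the gated population scored apoptotic. Taxol 500 nM positive control, untreated negative control.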

Row | SMILES | IC50 (HL-60 [1]) [µM] | IC50 (Jurkat [2]) [µM] | IC50 (Jurkat [3]) [µM] | Activity (HL-60 [4])
1 | CC#CC#C/C=C1\C=C[C@@]2(CC=CO2)O1 | 6.1 | 4.7 | 8.4 | 
2 | CC#CC#C/C=C1\C=C[C@]2(OC=CC2OC(C)=O)O1 (stereo partly drawn) | 4 | 6.4 | 6.9 | Dose-dependent effect
3 | CC#CC#C/C=C1\C=C[C@@]2(CCCO2)O1 | 16.2 | 11.2 | 14.1 | 
4 | CC#CC#C/C=C1/C=CC2(CCC(OC)O2)O1 (racemic) [FLOSCULIN C] | 16.7 | 10.8 | 16.9 | 
5 | CC#CC#C/C=C1/C=C[C@]2(OC=CC2OC(C)=O)O1 (stereo partly drawn) | 4.2 | 4.1 | 5.2 | Dose-dependent effect
6 | CC#CC#C/C=C1/C=C[C@@]2(CC=CO2)O1 | 5.6 | 3.8 | 7.2 | 
7 | C=C1C(=O)O[C@@H]2C[C@@H](C)[C@@H]3C=CC(=O)[C@@]3(C)[C@@H](O)[C@H]12 [HELENALIN] | 0.7 | 0.46 |  | 
8 | CC#CC#C/C=C1/O[C@@]2(OC=C[C@H]2OC(C)=O)[C@@H](O)[C@@H]1Cl [FLOSCULIN A] | 18.9 | 13.2 | 19.1 | 
9 | CC#CC#C/C=C1\C=CC2(CCC(OC)O2)O1 (racemic) [FLOSCULIN B] | 18.3 | 15.2 | 19.2 | 
